Experimental data from different studies.
Lines come from different studies, so protocols differ.
Organism: Escherichia coli
Observed: microbial growth

Structure (SMILES)	technique	cell line	strain	time	setting	MIC
N=C(N)c1ccc(OCCCCCOc2ccc(C(=N)N)cc2)cc1	broth dilution		ATCC25922			200 µg/mL
CC(C)Oc1c(NC(=O)c2ccc(NC(=O)[C@H](CC(N)=O)NC(=O)c3ccc(C#Cc4ccc(C#N)cc4)cc3)cc2)ccc(C(=O)Nc2ccc(C(=O)O)cc2)c1O			DSM1116			0.06 µg/mL
N=C(N)c1ccc(OCc2cc(COc3ccc(C(=N)N)cc3)cc(-c3ccccc3)c2)cc1			BW25113			≥ 100 µg/mL
Cc1c(CN(C)C(=O)/C=C/c2cnc3c(c2)CC(CCN)C(=O)N3)oc2ccccc12.Cl (stereo not drawn)	broth dilution		BAA2469		clinical isolate	2 µg/mL
Cc1ccc(C)n1-c1ccc(-c2nnc(-c3ccc(O)cc3)[nH]2)cc1	broth dilution		ATCC10536	18 h		250 µg/mL
NCCCNC1CCCCc2c1[nH]c1ccc(Br)cc21 (stereo not drawn)	broth dilution		ATCC25922			16 µg/mL
N=C(N)c1ccccc1OCc1ccc(COc2ccccc2C(=N)N)cc1	broth dilution		BW25113			> 200 µg/mL
Clc1ccc(NCc2ccc(Oc3ccccn3)cc2)cc1						> 50 µg/mL
COc1c(C)c(OC(C)=O)c(C)c(O)c1C(=O)/C=C/c1ccccc1	broth dilution		ATCC25922			5000 µg/mL
CC(C)Oc1c(NC(=O)c2ccc(NC(=O)[C@H](CC(N)=O)NC(=O)c3ccc(NC(=O)c4ccc([N+](=O)[O-])cc4)cc3)cc2)ccc(C(=O)Nc2ccc(C(=O)O)c(F)c2)c1O			DSM1116			1 µg/mL
Cc1ccc2nc(-c3ccc(Cl)cc3Cl)[nH]c2c1	broth dilution		ATCC25922			64 µg/mL
CC(C)COc1c(NC(=O)c2ccc(NC(=O)[C@H](CC(N)=O)NC(=O)c3ccc(NC(=O)c4ccc(C#N)cc4)cc3)cc2)ccc(C(=O)Nc2ccc(C(=O)O)cc2)c1O			DSM1116			0.25 µg/mL
O=C(Nc1ccc2c(c1)OC(F)(F)O2)Nc1ccc(Cl)c(C(F)(F)F)c1			CFT073			> 100 µM
O=C(Cc1ccc(O)c(O)c1)NCCCCCCCC[P+](c1ccccc1)(c1ccccc1)c1ccccc1.[Br-]	broth dilution		ATCC25922	18 h		> 32 µg/mL
O=[N+]([O-])c1ccc(-c2nc3cccc(O)c3[nH]2)o1	broth dilution		ATTC25922			2 µg/mL
N=C(N)c1cccc(OCCCCCOc2cccc(C(=N)N)c2)c1	broth dilution		BW25113			> 200 µg/mL
Cc1ccc2nc(-c3ccc(Cl)cc3)[nH]c2c1	broth dilution		ATCC25922			256 µg/mL
N=C(N)c1ccc(OCCCCCCCCCOc2ccc(C(=N)N)cc2)cc1			BW25113			50 µg/mL
CCCCCCC/C=C/C(=O)N1C(=O)/C(=C(/C)O)C(=O)C1CO (stereo not drawn)		K12	K12			> 200 µg/mL
Cc1cc(C)n(C(=O)c2ccc(-n3c(C)ccc3C)cc2)n1	broth dilution		ATCC10536	18 h		250 µg/mL
C[C@@H](O)[C@H]1C(=O)N2C(C(=O)O)=C(S[C@@H]3CN[C@H](C(=O)N(C)C)C3)[C@H](C)[C@H]12	broth dilution		ATCC35218			≤ 0.125 µg/mL
CC(C)Oc1c(NC(=O)c2ccc(NC(=O)[C@H](CC(N)=O)NC(=O)c3ccc(NC(=O)c4ccc(C#N)cc4)cc3)cc2)ccc(C(=O)Nc2cccc(C(=O)O)c2)c1O			DSM1116			0.5 µg/mL
Fc1ccccc1NCc1ccc(Oc2ccccn2)cc1						> 25 µg/mL
C/C(=C\c1ccc(C#N)cc1)C(=O)Nc1ccc(C(=O)N[C@@H](CC(N)=O)C(=O)Nc2ccc(C(=O)Nc3ccc(C(=O)Nc4ccc(C(=O)O)cc4)c(O)c3OC(C)C)cc2)cc1			DSM1116			0.125 µg/mL
C=CCn1c(-c2ccc(Cl)cc2)nc2ccc(C)cc21	broth dilution		ATCC25922			256 µg/mL
N=C(N)c1ccc(OCCC(CCOc2ccc(C(=N)N)cc2)c2ccccc2)cc1 (stereo not drawn)	broth dilution		BW25113			> 200 µg/mL
Cc1ccc(C)n1-c1ccc(-c2nnc(-c3c(Cl)cccc3Cl)[nH]2)cc1	broth dilution		ATCC10536	18 h		62.5 µg/mL

Structure (SMILES)	technique	cell line	strain	time	setting	MIC
CCCCCCC#Cc1cncc(-c2nnc(SCc3ccc([N+](=O)[O-])o3)n2C)c1						≥ 20 µg/mL
CC1=NN(CNc2c(O)c(S(=O)(=O)O)cc3ccccc23)C(=O)C1=NNn1c(-c2ccccc2)nc2ccccc2c1=O	broth dilution			24 h		41.8 µM
CCCCCCC/C=C/C(=O)N1C(=O)/C(=C(/C)O)C(=O)C1Cc1ccc(O)cc1 (stereo not drawn)		K12	K12			> 200 µg/mL
N=C(N)c1ccc(OCc2cccc(COc3ccc(C(=N)N)cc3)c2)cc1	broth dilution		BW25113			> 200 µg/mL
CC(C)Oc1c(NC(=O)c2ccc(NC(=O)[C@H](CC(N)=O)NC(=O)c3ccc(NC(=O)c4ccc(C#N)cc4)cc3)cc2)ccc(C(=O)Nc2ccc(C(=O)O)cc2)c1O			ATCC25922			0.02 µg/mL
O=C(CCc1ccc(O)c(O)c1)NCCCCCCCC[P+](c1ccccc1)(c1ccccc1)c1ccccc1.[Br-]	broth dilution		ATCC25922	18 h		> 32 µg/mL
N=C(N)c1ccc(OCc2cc(Br)cc(COc3ccc(C(=N)N)cc3)c2)cc1	broth dilution		ATCC25922			100 µg/mL
CC1(C)S[C@@H]2[C@H](NC(=O)[C@H](N)c3ccccc3)C(=O)N2[C@H]1C(=O)O	broth dilution		ATCC25922			8 µg/mL
CC(NCCCN)c1cc2cc(Br)ccc2[nH]1 (stereo not drawn)	broth dilution		ATCC25922			128 µg/mL
C[C@@H](O)[C@H]1C(=O)N2C(C(=O)O)=C(S[C@@H]3CN[C@H](C(=O)N(C)C)C3)[C@H](C)[C@H]12	broth dilution			24 h		0.0312 µg/mL
CC(C)Oc1c(NC(=O)c2ccc(NC(=O)[C@H](CC(N)=O)NC(=O)c3ccc(NC(=O)c4ccc([N+](=O)[O-])c5cccnc45)cc3)cc2)ccc(C(=O)Nc2ccc(C(=O)O)cc2)c1O			DSM1116			0.25 µg/mL
O=C1NN=C(N=Cc2ccc(O)c(O)c2)C1=NNn1c(-c2ccccc2)nc2ccccc2c1=O	broth dilution			24 h		53.5 µM
CO[C@@H](C(N)=O)[C@H](NC(=O)c1ccc(NC(=O)c2ccc(C#N)cc2)cc1)C(=O)Nc1ccc(C(=O)Nc2ccc(C(=O)Nc3ccc(C(=O)O)cc3)c(O)c2OC(C)C)cc1			DSM1116			< 0.03 µg/mL
Cc1ccc2nc(-c3ccccc3Cl)[nH]c2c1	broth dilution		ATCC25922			64 µg/mL
COc1c(C)c(OC)c2c(c1C)OC(c1ccccc1)CC2=O (stereo not drawn)	broth dilution		ATCC25922			5000 µg/mL
CSc1ccc(/C=C/c2cc(/C=C3\Sc4ccccc4N3CCCN3CCCC3)c3ccccc3[n+]2C)cc1.[I-]	broth dilution		ATCC25922			16 µg/mL
CCn1cc(C(=O)O)c(=O)c2cc(F)c(N3CCNCC3)cc21	broth dilution	ATCC 8739	ATCC8739			1 µM
Cc1ccc2nc(-c3ccccc3O)[nH]c2c1	broth dilution		ATCC25922			128 µg/mL
CCCCCCC#Cc1cncc(-c2nnc(SCc3ccc([N+](=O)[O-])cc3)n2C)c1						≥ 20 µg/mL
CC1=NN(CNc2ccc(Cl)cc2)C(=O)C1=NNn1c(-c2ccccc2)nc2ccccc2c1=O	broth dilution			24 h		51.5 µM
COc1c(C)c(OC(=O)c2ccccc2)c(C)c(O)c1C(=O)/C=C/c1ccccc1	broth dilution		ATCC25922			5000 µg/mL
Cc1ccc2nc(-c3ccc(Cl)cc3)n(Cc3ccccc3)c2c1	broth dilution		ATCC25922			16 µg/mL
O=[N+]([O-])c1ccc(O)c2ncccc12	broth dilution		ATCC35218			4 µg/mL
Cc1ccc2nc(-c3cccc([N+](=O)[O-])c3)[nH]c2c1	broth dilution		ATCC25922			256 µg/mL
CCOc1ccc(-c2nc3cc(-c4nc5cc(N6CCN(C)CC6)ccc5[nH]4)ccc3[nH]2)cc1	broth dilution		25922	24 h		8 to 16 µg/mL
C/C(O)=C1\C(=O)C(CC(C)C)N(C(=O)CCCCCc2ccccc2)C1=O (stereo not drawn)		K12	K12			> 200 µg/mL
Cc1ccc2nc(-c3ccco3)n(Cc3ccccc3)c2c1	broth dilution		ATCC25922			128 µg/mL
